Compound activity as filed in PubChem.
NPR1 activator: GC-A (human) enzyme activation. HEK293 GC-A cells, cGMP TR-FRET, EC30 ANP; 0% at EC30 ANP, 100% saturating ANP. activation, % at 10 µM. actives 0.14% (n = 370,000). P16066; in the data active means activation above about 40%
NPR2 activator: GC-B (human) receptor activation. HEK293-GC-B cells, CNP EC30, cGMP TR-FRET; 0% at EC30 CNP, 100% saturating CNP. activation, % at 10 µM. actives 0.11% (n = 370,000). AID 1920062;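 active means activation at 10 µM reaching about 35% in either raw or pattern-adjusted values, limit read from the data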
NSD2 HMT inh: blocks human histone methyltransferase NSD2 | O96028 | NSD2 peptide methylation, AlphaScreen, 120 min | inhibition, % at 12.5 µM | actives 0.54% (n = 310,000); in the data active means inhibition above about 50%
CaV13 FRET inh: Primary screen for inhibitors of IQ motif and Ca2+-dependent inactivation inhibitor domain binding in CACNA1D, Förster resonance energy transfer in living cells, …. HEK cells, CFP/YFP FRET ICDI-IQ, plate reader, 10 min; percent FRET-ratio fall versus neutral wells. inhibition, % at 12.3 µM. actives 0.098% (n = 340,000). AID 743397;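 active means mean replicate inhibition of at least 30% and at least 1% of replicates passing that level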
FN deposition inh: fibronectin deposition inhibition; AID 743247; AH1F fibroblasts, Alexa488-fibronectin deposition fluorescence, overnight; inhibition, % at 12.6 µM; actives 0.086% (n = 350,000);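 active means mean inhibition across replicates of 30% or more, regardless of how many single replicates reach that level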
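Assay system: AH1F fibroblasts assembling fluorescent fibronectin matrix; Amount: 10000 AH1F cells per well; Buffer or medium: DMEM, 2% serum; Probe or stimulus: Alexa488-fibronectin, 24 nM final in well; Doses: single compound dose, delivered by pin transfer; Incubation: 1 h adhesion, overnight exposure; Measured by: fluorescence 485/525 nm; Read-out: fibronectin deposition inhibition.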
CASP6 VEID inh: blocks human caspase-6 cleavage activity; actives 0.53% (n = 350,000); purified caspase-6, Z-VEID-R110 cleavage fluorescence; inhibition, % at 12.5 µM;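 active means mean inhibition across replicates at least about 35%, with every replicate also reaching that limit, limit read from the data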
Target sequence (P55212 24-179 limits assumed): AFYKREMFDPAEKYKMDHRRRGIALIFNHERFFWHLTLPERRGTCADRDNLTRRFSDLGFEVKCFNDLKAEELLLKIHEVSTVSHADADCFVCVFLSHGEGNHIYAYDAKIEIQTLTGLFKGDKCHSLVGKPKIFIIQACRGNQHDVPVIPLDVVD
Target sequence (P55212 194-293 limits assumed): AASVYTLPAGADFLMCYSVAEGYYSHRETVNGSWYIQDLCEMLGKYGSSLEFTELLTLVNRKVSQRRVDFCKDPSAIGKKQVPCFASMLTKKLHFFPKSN
A number is an active result; n = inactive; x = no result given; + = active, no number; ! = not active in a repeat. Only some compounds are listed: those with a hit (about 0.99% of all), similar ones and a draw of the others.

SMILES	NPR1 activator	NPR2 activator	NSD2 HMT inh	CaV13 FRET inh	FN deposition inh	CASP6 VEID inh
CCOC(=O)/C(C#N)=C/Nc1ccccc1NS(=O)(=O)c1cccc(C(C)=O)c1	n	n	n	n	x	38
Cc1ccc2occ(C(c3nnnn3Cc3ccccc3)N3CCOCC3)c(=O)c2c1 (stereo unspecified)	n	n	66.7	x	x	x
Cc1cccc(-c2nnc3n2N=C(c2ccccc2)CS3)c1	n	n	n	n	+	x
C#CCN1[C@H](/C=C/C2CC2)[C@H](Cc2ccccc2)OC(=O)[C@@H]1Cc1ccccc1	x	x	x	x	x	n
Cc1ccc(Cc2c(-c3ccc(Br)cc3)nc3cc(C)ccn23)cc1	n	45.7	x	n	n	n
COc1ccc(C(=O)CSc2nnc(-c3n[nH]c4c3CCC4)n2N)cc1OC	n	44	n	x	x	x
Cc1ccc(Cn2c(=N)c(C(=O)NCc3ccco3)cc3c(=O)n4ccccc4nc32)cc1	53.2	n	n	n	n	x
Nc1c(C=C2C=CC(=O)C=C2)c(=O)nc2sc(CC(=O)N3CCCCC3)nn12	n	n	n	n	n	n
Cc1ccc(/C(N)=N/OC(=O)c2ccc3ccccc3c2)cc1	n	n	n	n	n	55
CO[C@H](C(=O)N(C)C[C@H]1OCc2ccccc2-c2c(n(C)c3ccccc23)C(=O)N([C@H](C)CO)C[C@@H]1C)c1ccccc1	x	x	x	x	n	n
COc1ccccc1-c1cc(C(F)(F)F)nc(S(=O)(=O)CCCC(=O)Nc2cc(C)on2)n1	76	n	n	n	x	x
O=C(O)c1ccc(Cl)c(S(=O)(=O)Nc2ccc3cn[nH]c3c2)c1	n	n	n	n	n	37.4
COc1ccc(N=Nc2ccc(N)nc2N)cc1	n	n	n	n	n	n
O=c1c2cc(F)ccc2sn1-c1ccccc1Cl	n	n	x	n	40.8	n
O=C(Cc1cccc2ccccc12)NC1CCCCCC1	x	x	n	x	x	x
CCCN(C(=O)c1cc(-c2ccco2)nc2ccccc12)c1c(N)n(Cc2ccccc2)c(=O)[nH]c1=O	n	n	n	n	x	n
COCCN(C(=O)COC(=O)Cc1cccc2ccccc12)c1c(N)n(Cc2ccccc2)c(=O)[nH]c1=O	n	n	n	n	n	n
CCNC(=O)[C@H]1[C@H](CO)[C@H]2Cn3c(ccc(-c4ccc(F)cc4)c3=O)[C@H]2N1Cc1cc(F)ccc1F	x	x	x	x	x	n
c1csc(CNc2ncnc3ccc(-c4ccc5c(c4)OCO5)cc23)c1	n	32!	n	n	n	n
CCN(CC)S(=O)(=O)c1ccc(Oc2ccccc2)c(N)c1	n	n	n	n	n	n
Cc1cccc(C)c1NC(=O)c1nc(S(=O)(=O)Cc2ccccc2)ncc1Cl	n	n	n	n	n	x
Cc1ccn2c(=S)[nH]nc2c1	n	n	n	n	n	36.6
O=C(N[C@H](Cc1ccccc1)C(=O)N1CCN(C(=O)N2CCOCC2)CC1)[C@H]1O[C@@H](n2ccc(=O)[nH]c2=O)[C@H](O)[C@@H]1O	n	n	x	n	n	50.6
O=[N+]([O-])c1c(Nc2cccc(O)c2)cc(Cl)c2nonc12	n	37	n	n	35	n
Cc1ccc2c(CC(=O)OC3CCOC3=O)coc2c1 (stereo unspecified)	43	n	n	n	n	x
SMILES	NPR1 activator	NPR2 activator	NSD2 HMT inh	CaV13 FRET inh	FN deposition inh	CASP6 VEID inh
COc1ccccc1-c1cc(C(F)(F)F)nc(N2CCCC2)n1	n	n	n	n	n	x
COC(=O)[C@@H]1[C@@H](CO)[C@@H]2Cn3c(cccc3=O)[C@@H]2N1CC1CCOCC1	x	x	x	x	x	73.8
COc1ccc(-c2ccc([C@@H]3[C@@H](CO)N4C(=O)CN(C(=O)C5CCOCC5)C[C@@H]34)cc2)cc1	x	x	x	x	x	n
Oc1c(N=Nc2nn[nH]n2)ccc2ccccc12	n	n	x	n	n	94
COC(=O)c1ccc2nc(-c3ccc(C#N)cc3)c(Cc3cccc(F)c3)n2c1	n	n	x	n	n	n
O=[N+]([O-])c1cc2ccccc2c(O)c1O	n	n	n	n	n	41
COc1ccccc1-c1cc(C(F)(F)F)nc(S(C)(=O)=O)n1	77	n	n	n	x	x
Cc1cc(C)[n+](-c2ccc(Oc3ccccc3)c(S(=O)(=O)[O-])c2)[nH]1	n	n	n	n	n	40.7
CCOC(=O)CC1C(=O)NCCN1S(=O)(=O)c1ccccc1 (stereo unspecified)	n	n	n	n	x	n
COC(=O)[C@H]1[C@H](CO)[C@H]2Cn3c(cccc3=O)[C@H]2N1CC1CCCCC1	x	x	x	x	x	n
O=c1c2ccc(F)cc2sn1-c1ccccc1	n	n	x	n	x	n
O=C(C[C@@H]1C=C[C@@H](NC(=O)C2CCC2)[C@H](CO)O1)NC1CCC1	x	x	x	x	x	n
O=C(c1cccnc1)N1C[C@@H]2[C@H](c3ccccc31)[C@@H](CO)N2C(=O)Nc1ccccc1F	x	x	x	x	x	n
C[C@H](CO)N1C[C@H](C)[C@H](CN(C)Cc2ccc(Oc3ccccc3)cc2)Oc2ccc(NC(=O)Nc3ccccc3)cc2C1=O	x	x	x	x	x	n
O=C1c2ccccc2C(Nc2ccc3c(c2)OCO3)N1Cc1ccc2c(c1)OCO2 (stereo unspecified)	59	n	x	n	n	n
COc1cccc(CNC(=O)CN(C)S(=O)(=O)c2ccc3c(c2)CC(C)N3C(C)=O)c1 (stereo unspecified)	n	n	n	n	n	n
C=CCC(NCc1ccccc1)c1ccc(Cl)cc1 (stereo unspecified)	n	n	n	n	n	53.9
C[C@@H]1CN([C@@H](C)CO)C(=O)c2cc(NS(=O)(=O)c3cn(C)cn3)ccc2O[C@@H]1CN(C)C(=O)Nc1ccc2c(c1)OCO2	x	x	x	x	x	n
CO[C@@H]1CN(C)C(=O)c2cc(NC(=O)Nc3ccccc3)ccc2OC[C@@H](C)N(CC2CC2)C[C@@H]1C	x	x	x	x	n	x
Cc1noc(C)c1NC(=O)Nc1cccc2c1O[C@H](CN(C)C(=O)NC1CCCCC1)[C@H](C)CN([C@@H](C)CO)C2=O	x	x	x	x	n	n
O=C(O)c1ccc(-c2ccc(/C=c3/sc4nc5ccccc5n4c3=O)o2)cc1Cl	n	n	x	n	n	58
C[C@H](CO)N1C[C@H](C)[C@@H](CN(C)S(=O)(=O)c2cccs2)OCCCC[C@H](C)Oc2ccc(NC(=O)C3CCCCC3)cc2C1=O	x	x	x	x	x	n
